# In ChEMBL document CHEMBL4364256, “Design, synthesis and biological evaluation of antimicrobial diarylimine and -amine compounds targeting the interaction between the bacterial NusB and NusE proteins” (Eur J Med Chem, 2019):
# Calls of active or inactive are those of the source. The rule behind the calls is not given here.
# Legend:
# Staphylococcus aureus [1] = assay: microbe, parasite or virus in culture; settings: ATCC 29213, 20 h
# Enterococcus faecium = assay: Antimicrobial activity against Enterococcus faecium ATCC 19433 incubated for 20 hrs by microdilution method; format: functional; settings: ATCC 19433, 20 h
# Summary of the method: (§1)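 Broth microdilution MIC testing done following CLSI guidelines.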
# Staphylococcus aureus [2] = assay: microbe, parasite or virus in culture; settings: ATCC 25923, 20 h
# Acinetobacter baumannii = assay: Antimicrobial activity against Acinetobacter baumannii ATCC 19606 incubated for 20 hrs by microdilution method; format: functional; settings: ATCC 19606 = CIP 70.34 = JCM 6841, 20 h
# Summary of the method: as §1
# [3] = Therapeutic index, ratio of CC50 for human A549 cells to 1/2 times MIC for Staphylococcus aureus ATCC 25923; format: toxicity; settings: read-out: TI
# [4] = Therapeutic index, ratio of CC50 for human HaCaT cells to 1/2 times MIC for Staphylococcus aureus ATCC 25923; format: toxicity; settings: read-out: TI
# [5] = Cytotoxicity against human A549 cells assessed as reduction in cell viability after 48 to 72 hrs by MTT assay; format: cell-based
# [6] = Cytotoxicity against human HaCaT cells assessed as reduction in cell viability after 48 to 72 hrs by MTT assay; format: cell-based
# Pseudomonas aeruginosa = assay: Antimicrobial activity against Pseudomonas aeruginosa ATCC 27853 incubated for 20 hrs by microdilution method; format: functional; settings: ATCC 27853, 20 h
# Summary of the method: as §1
# Streptococcus pneumoniae = assay: Antimicrobial activity against Streptococcus pneumoniae ATCC 49619 incubated for 20 hrs by microdilution method; format: functional; settings: ATCC 49619, 20 h
# Summary of the method: as §1
# Bacillus subtilis = assay: Inhibition of N-terminal LgBiT-fused Bacillus subtilis NusB expressed in Escherichia coli BL21(DE3)pLysS interaction with C- terminal SmBiT-fused Bacillus subtilis NusE expressed in Escherichia coli BL21(DE3)pLysS at 100 uM preincubated for 10 mins followed by NusE addition and measured after 10 mins by nano-glo luciferase assay relative to control
# Summary of the method: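 NusB and NusE were mixed 1:1 at 1 µM in PBS, with compound at 100 µM. The read-out was percent inhibition of the NusB-NusE interaction.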
# [7] = microbe, parasite or virus in culture; settings: Enterobacter cloacae, ATCC 13047, 20 h
# Staphylococcus aureus [8] = assay: Antimicrobial activity against Staphylococcus aureus ST22 11B086169 incubated for 20 hrs by microdilution method; format: functional; settings: ST22 11B086169, 20 h
# Summary of the method: (§2)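 MIC determined by microdilution following Clinical & Laboratory Standards Institute (CLSI) guidelines, read in µg/mL, against a panel of hospital- and community-acquired MRSA strains.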
# [9] = Antimicrobial activity against Staphylococcus saprophyticus ATCC 15305 incubated for 20 hrs by microdilution method; format: functional, Staphylococcus saprophyticus subsp. saprophyticus; settings: ATCC 15305, 20 h
# Summary of the method: as §1
# Staphylococcus aureus [10] = assay: Antimicrobial activity against CA-methicillin-resistant Staphylococcus aureus W46 ST59 incubated for 20 hrs by microdilution method; settings: W46 ST59, 20 h
# Streptococcus pyogenes = assay: Antimicrobial activity against Streptococcus pyogenes ATCC 19615 incubated for 20 hrs by microdilution method; format: functional; settings: ATCC 19615, 20 h
# Summary of the method: as §1
# Staphylococcus aureus [11] = assay: Antimicrobial activity against Staphylococcus aureus HA W231 ST45 incubated for 20 hrs by microdilution method; format: functional; settings: HA W231 ST45, 20 h
# Summary of the method: as §2
# Staphylococcus aureus [12] = assay: Antimicrobial activity against Staphylococcus aureus ATCC BAA43 incubated for 20 hrs by microdilution method; format: functional; settings: ATCC BAA43, 20 h
# Summary of the method: as §2
# Staphylococcus aureus [13] = assay: Antimicrobial activity against CA-methicillin-resistant Staphylococcus aureus W4 ST338 incubated for 20 hrs by microdilution method; format: functional; settings: W4 ST338, 20 h
# Summary of the method: as §2
# [14] = test system: Staphylococcus epidermidis; assay: Antimicrobial activity against Staphylococcus epidermidis ATCC 12228 incubated for 20 hrs by microdilution method; format: functional; settings: ATCC 12228, 20 h
# Summary of the method: as §1
# Staphylococcus aureus [15] = assay: Antimicrobial activity against Staphylococcus aureus ST239 incubated for 20 hrs by microdilution method; format: functional; settings: CN79, 20 h
# Summary of the method: as §2
# Staphylococcus aureus [16] = assay: Antimicrobial activity against CA-methicillin-resistant Staphylococcus aureus W48 ST217 incubated for 20 hrs by microdilution method; settings: W48 ST217, 20 h
# Staphylococcus aureus [17] = assay: Antimicrobial activity against Staphylococcus aureus ATCC BAA44 incubated for 20 hrs by microdilution method; format: functional; settings: ATCC BAA44, 20 h
# Summary of the method: as §2
# Streptococcus agalactiae = assay: Antimicrobial activity against Streptococcus agalactiae ATCC 12386 incubated for 20 hrs by microdilution method; format: functional; settings: ATCC 12386, 20 h
# Summary of the method: as §1
# Staphylococcus aureus [18] = assay: Antimicrobial activity against Staphylococcus aureus HA W235 ST5 incubated for 20 hrs by microdilution method; format: functional; settings: HA W235 ST5, 20 h
# Summary of the method: as §2
# Staphylococcus aureus [19] = assay: Antimicrobial activity against CA-methicillin-resistant Staphylococcus aureus W45 ST59 incubated for 20 hrs by microdilution method; settings: W45 ST59, 20 h
# Staphylococcus aureus [20] = assay: Antimicrobial activity against CA-methicillin-resistant Staphylococcus aureus W47 ST30 incubated for 20 hrs by microdilution method; format: functional; settings: W47 ST30, 20 h
# Summary of the method: as §2
# [21] = test system: Enterococcus casseliflavus; assay: Antimicrobial activity against Enterococcus casseliflavus ATCC 25788 incubated for 20 hrs by microdilution method; format: functional; settings: ATCC 25788, 20 h
# Summary of the method: as §1
# Staphylococcus aureus [22] = assay: Antimicrobial activity against Staphylococcus aureus USA300/ST8 incubated for 20 hrs by microdilution method; settings: USA300 ST8, 20 h
# Bacteria = assay: Binding affinity to bacterial NusB assessed as change in chiral structure at 2 ug/ml by circular dichroism spectroscopic analysis
# Summary of the method: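 Circular dichroism spectra were recorded on NusB at 2.0 µg/mL in neutral phosphate buffer, alone and after mixing with compound at a 1:1 ratio. Binding was read as a change in the spectrum.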
inhibition (Bacillus subtilis) [%],Compound,MIC (Staphylococcus aureus [1]) [µg/mL],MIC (Enterococcus faecium) [µg/mL],MIC (Staphylococcus aureus [2]) [µg/mL],MIC (Acinetobacter baumannii) [µg/mL],MIC (Pseudomonas aeruginosa) [µg/mL],MIC (Streptococcus pneumoniae) [µg/mL],MIC [7] [µg/mL],MIC (Staphylococcus aureus [8]) [µg/mL],MIC [9] [µg/mL],MIC (Staphylococcus aureus [10]) [µg/mL],MIC (Streptococcus pyogenes) [µg/mL],MIC (Staphylococcus aureus [11]) [µg/mL],MIC (Staphylococcus aureus [12]) [µg/mL],MIC (Staphylococcus aureus [13]) [µg/mL],MIC [14] [µg/mL],MIC (Staphylococcus aureus [15]) [µg/mL],MIC (Staphylococcus aureus [16]) [µg/mL],MIC (Staphylococcus aureus [17]) [µg/mL],MIC (Streptococcus agalactiae) [µg/mL],other results
50.6,C#Cc1cccc(NCc2cc(Cl)cc(Cl)c2O)c1,4,32,2,> 256,> 256,256,> 256,–,–,–,–,–,–,–,–,–,–,–,–,selectivity ratio [3]: 33; selectivity ratio [4]: 32; CC50 [5]: 112 µM; CC50 [6]: 108 µM
–,Cc1onc(-c2ccccc2)c1C(=O)N[C@@H]1C(=O)N2[C@@H]1SC(C)(C)[C@@H]2C(=O)O [OXACILLIN],0.25,16,0.5 to 1,> 256,> 256,2,> 256,64,1,8,0.0625,4,> 256,0.5,0.25,> 256,64,> 256,0.5,MIC (Staphylococcus aureus [18]): > 256 µg/mL; MIC (Staphylococcus aureus [19]): 8 µg/mL; MIC (Staphylococcus aureus [20]): 4 µg/mL; MIC [21]: 32 µg/mL; MIC (Staphylococcus aureus [22]): 32 µg/mL
–,O=C(O)c1cn(C2CC2)c2cc(N3CCNCC3)c(F)cc2c1=O [CIPROFLOXACIN],0.5 to 1,4,0.5 to 1,2,–,–,–,4,0.5,0.25,0.5,2,2,0.5,0.0625,4,4,4,4,MIC (Staphylococcus aureus [18]): 4 µg/mL; MIC (Staphylococcus aureus [19]): 0.25 µg/mL; MIC (Staphylococcus aureus [20]): 0.5 µg/mL; MIC [21]: 4 µg/mL; MIC (Staphylococcus aureus [22]): 4 µg/mL
16.8,CC(C)(C)c1ccccc1/N=C/c1cc([N+](=O)[O-])ccc1O,16,> 256,4,> 256,> 256,64,> 256,–,–,–,–,–,–,–,–,–,–,–,–,Activity (Bacteria): Active

Compound,inhibition (Bacillus subtilis) [%],MIC (Staphylococcus aureus [1]) [µg/mL],MIC (Enterococcus faecium) [µg/mL],MIC (Staphylococcus aureus [2]) [µg/mL],MIC (Acinetobacter baumannii) [µg/mL],MIC (Pseudomonas aeruginosa) [µg/mL],MIC (Streptococcus pneumoniae) [µg/mL],MIC [7] [µg/mL],MIC (Staphylococcus aureus [8]) [µg/mL],MIC [9] [µg/mL],MIC (Staphylococcus aureus [10]) [µg/mL],MIC (Streptococcus pyogenes) [µg/mL],MIC (Staphylococcus aureus [11]) [µg/mL],MIC (Staphylococcus aureus [12]) [µg/mL],MIC (Staphylococcus aureus [13]) [µg/mL],MIC [14] [µg/mL],MIC (Staphylococcus aureus [15]) [µg/mL],MIC (Staphylococcus aureus [16]) [µg/mL],MIC (Staphylococcus aureus [17]) [µg/mL],MIC (Streptococcus agalactiae) [µg/mL],other results
O=[N+]([O-])c1ccc(O)c(CNc2ccccc2C(F)(F)F)c1,61.5,2,8,2,128,> 256,8,256,4,4,2,16,4,4,2,2,4,2,4,16,selectivity ratio [3]: 6; selectivity ratio [4]: 6; CC50 [5]: 20 µM; CC50 [6]: 18.3 µM; MIC (Staphylococcus aureus [18]): 2 µg/mL; MIC (Staphylococcus aureus [19]): 4 µg/mL; MIC (Staphylococcus aureus [20]): 4 µg/mL; MIC [21]: 64 µg/mL; MIC (Staphylococcus aureus [22]): 2 µg/mL
